Key:
[1] = molecular target: Matrix metalloproteinase-9 (Homo sapiens) (UniProt P14780); assay: Inhibition of MMP9 at 10 uM by fluorimetric assay; set-up: scale not given: the % may be the effect or the level left
[2] = Stability in mouse serum assessed as half life; type: ADME, cell-free
Method in brief: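 Peptides were incubated in murine serum and the half-life was determined.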

[3] = molecular target: 72 kDa type IV collagenase (Homo sapiens) (UniProt P08253); assay: Inhibition of MMP2 at 10 uM by fluorimetric assay; set-up: scale not given: the % may be the effect or the level left
Sequence of 72 kDa type IV collagenase (Homo sapiens) (P08253 110-660 limits assumed): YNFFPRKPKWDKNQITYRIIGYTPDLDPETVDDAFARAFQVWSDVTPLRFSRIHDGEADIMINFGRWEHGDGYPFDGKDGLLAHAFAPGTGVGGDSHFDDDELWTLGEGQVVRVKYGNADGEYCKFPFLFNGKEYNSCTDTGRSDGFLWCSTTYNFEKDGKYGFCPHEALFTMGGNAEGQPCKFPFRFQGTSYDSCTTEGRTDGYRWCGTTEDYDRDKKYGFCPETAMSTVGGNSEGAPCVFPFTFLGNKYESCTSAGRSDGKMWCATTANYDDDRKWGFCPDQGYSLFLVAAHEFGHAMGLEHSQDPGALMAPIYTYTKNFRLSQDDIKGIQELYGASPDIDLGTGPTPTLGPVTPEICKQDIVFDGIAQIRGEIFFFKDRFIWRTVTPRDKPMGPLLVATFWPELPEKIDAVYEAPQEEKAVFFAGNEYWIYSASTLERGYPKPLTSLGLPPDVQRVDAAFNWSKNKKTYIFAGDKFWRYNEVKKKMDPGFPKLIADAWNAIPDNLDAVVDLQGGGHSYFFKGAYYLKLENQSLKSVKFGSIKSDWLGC

KiSS-1 receptor [4] = molecular target: T1, KiSS-1 receptor (Homo sapiens, UniProt Q969F8); assay: Displacement of [125I]kisspeptin-15 from human GPR54 expressed in CHO cell membrane; type: cell membranes
T1 sequence (Q969F8 whole entry): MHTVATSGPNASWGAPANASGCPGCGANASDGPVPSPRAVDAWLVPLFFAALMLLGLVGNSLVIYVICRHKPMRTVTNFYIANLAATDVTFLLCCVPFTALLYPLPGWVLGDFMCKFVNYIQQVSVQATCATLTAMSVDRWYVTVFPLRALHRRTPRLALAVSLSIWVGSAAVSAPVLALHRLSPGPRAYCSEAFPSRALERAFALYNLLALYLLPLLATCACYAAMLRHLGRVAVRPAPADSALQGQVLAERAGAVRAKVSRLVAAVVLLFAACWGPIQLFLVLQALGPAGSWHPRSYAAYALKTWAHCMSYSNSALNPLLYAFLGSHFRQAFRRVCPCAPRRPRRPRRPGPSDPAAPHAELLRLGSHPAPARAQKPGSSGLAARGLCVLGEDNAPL

KiSS-1 receptor [5] = molecular target: T1, KiSS-1 receptor; assay: Agonist activity at human GPR54 expressed in CHO cells assessed as effect on kisspeptin-10-induced response by FLIPR assay; type: functional, cell-based
KiSS-1 receptor [6] = molecular target: T1, KiSS-1 receptor; assay: Ratio of IC50 of compound to IC50 of kisspeptin-10 for human GPR54
Serum = assay: Stability in mouse serum within 1 hr; type: ADME, cell-free

Sequence of Matrix metalloproteinase-9 (Homo sapiens) (P14780 whole entry): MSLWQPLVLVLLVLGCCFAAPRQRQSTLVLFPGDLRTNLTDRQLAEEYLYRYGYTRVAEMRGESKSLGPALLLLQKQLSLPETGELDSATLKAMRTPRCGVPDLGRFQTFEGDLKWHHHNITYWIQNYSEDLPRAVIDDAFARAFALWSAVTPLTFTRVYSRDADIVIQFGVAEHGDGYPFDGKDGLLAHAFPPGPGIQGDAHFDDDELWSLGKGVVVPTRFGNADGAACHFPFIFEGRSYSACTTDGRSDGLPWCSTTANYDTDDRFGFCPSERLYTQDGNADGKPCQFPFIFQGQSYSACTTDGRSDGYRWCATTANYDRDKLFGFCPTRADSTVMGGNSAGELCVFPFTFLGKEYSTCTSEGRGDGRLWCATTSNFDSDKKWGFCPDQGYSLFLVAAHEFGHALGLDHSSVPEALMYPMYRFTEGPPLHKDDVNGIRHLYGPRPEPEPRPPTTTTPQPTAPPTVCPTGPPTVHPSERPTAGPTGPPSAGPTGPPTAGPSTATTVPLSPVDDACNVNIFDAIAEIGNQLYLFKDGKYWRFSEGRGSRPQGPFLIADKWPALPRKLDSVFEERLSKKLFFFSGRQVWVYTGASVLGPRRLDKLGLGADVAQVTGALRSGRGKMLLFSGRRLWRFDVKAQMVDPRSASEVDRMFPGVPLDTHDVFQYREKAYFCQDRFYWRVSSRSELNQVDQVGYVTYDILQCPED

Activity [1] [%] | half-life [2] [min] | Activity [3] [%] | SMILES | further results
102 | 45 | 97.1 | CC(C)C[C@H](CCCNC(=O)[C@H](Cc1ccccc1)NC(=O)c1ccc(F)cc1)C(=O)N[C@@H](CCCNC(=N)N)C(=O)N[C@@H](Cc1c[nH]c2ccccc12)C(N)=O | –
– | 35 | – | CC(C)C[C@H](C[C@H](O)CNC(=O)[C@H](Cc1ccccc1)NC(=O)c1ccc(F)cc1)C(=O)N[C@@H](CCCN=C(N)N)C(=O)N[C@@H](Cc1c[nH]c2ccccc12)C(N)=O | IC50 (KiSS-1 receptor [4]): 0.24 nM
– | 38 | – | CC(C)C[C@H](/C=C/CNC(=O)[C@H](Cc1ccccc1)NC(=O)c1ccc(F)cc1)C(=O)N[C@@H](CCCN=C(N)N)C(=O)N[C@@H](Cc1c[nH]c2ccccc12)C(N)=O | EC50 (KiSS-1 receptor [5]): 0.3 nM
– | – | – | CC(C)C[C@@H](NC(=O)CNC(=O)[C@H](Cc1ccccc1)NC(=O)c1ccc(F)cc1)C(=O)N[C@@H](CCCNC(=N)N)C(=O)N[C@@H](Cc1c[nH]c2ccccc12)C(N)=O | Ratio IC50 (KiSS-1 receptor [6]): 240; IC50 (KiSS-1 receptor [4]): 240 nM
101 | – | 101 | CC(C)C[C@H](/C=C/CNC(=O)[C@H](Cc1ccccc1)NC(=O)c1ccc(F)cc1)C(=O)N[C@@H](CCCNC(=N)N)C(=O)N[C@@H](Cc1c[nH]c2ccccc12)C(N)=O | –
– | 6.6 | – | CC(C)C[C@H](NC(=O)CNC(=O)[C@H](Cc1ccccc1)NC(=O)c1ccc(F)cc1)C(=O)N[C@@H](CCCN=C(N)N)C(=O)N[C@@H](Cc1c[nH]c2ccccc12)C(N)=O | IC50 (KiSS-1 receptor [4]): 0.71 nM; EC50 (KiSS-1 receptor [5]): 0.45 nM
100 | 120 | 99.3 | CC(C)C[C@@H](C[C@H](O)CNC(=O)[C@H](Cc1ccccc1)NC(=O)c1ccc(F)cc1)C(=O)N[C@@H](CCCNC(=N)N)C(=O)N[C@@H](Cc1c[nH]c2ccccc12)C(N)=O | –
– | – | – | CC(C)C[C@H](NC(=O)CNC(=O)[C@H](Cc1ccccc1)NC(=O)[C@H](CO)NC(=O)[C@H](CC(N)=O)NC(=O)[C@H](Cc1c[nH]c2ccccc12)NC(=O)[C@H](CC(N)=O)NC(=O)[C@@H](N)Cc1ccc(O)cc1)C(=O)N[C@@H](CCCNC(=N)N)C(=O)N[C@@H](Cc1ccccc1)C(N)=O [KISSPEPTIN-10] | IC50 (KiSS-1 receptor [4]): 0.07 nM; Stability (Serum): Unstable
– | 470 | – | CC(C)C[C@@H](C[C@@H](O)CNC(=O)[C@H](Cc1ccccc1)NC(=O)c1ccc(F)cc1)C(=O)N[C@@H](CCCN=C(N)N)C(=O)N[C@@H](Cc1c[nH]c2ccccc12)C(N)=O | IC50 (KiSS-1 receptor [4]): 380 nM
– | – | – | CC(C)C[C@H](NC(=O)CNC(=O)[C@H](Cc1ccccc1)NC(=O)c1ccc(F)cc1)C(=O)N[C@@H](CCCNC(=N)N)C(=O)N[C@@H](Cc1c[nH]c2ccccc12)C(N)=O | Ratio IC50 (KiSS-1 receptor [6]): 7.3
– | 1100 | – | CC(C)C/C(=C\[C@H](O)CNC(=O)[C@H](Cc1ccccc1)NC(=O)c1ccc(F)cc1)C(=O)N[C@@H](CCCN=C(N)N)C(=O)N[C@@H](Cc1c[nH]c2ccccc12)C(N)=O | –
108 | – | 96.5 | CC(C)C[C@@H](C[C@@H](O)CNC(=O)[C@H](Cc1ccccc1)NC(=O)c1ccc(F)cc1)C(=O)N[C@@H](CCCNC(=N)N)C(=O)N[C@@H](Cc1c[nH]c2ccccc12)C(N)=O | –
109 | 54 | 96.2 | CC(C)C[C@H](C[C@@H](O)CNC(=O)[C@H](Cc1ccccc1)NC(=O)c1ccc(F)cc1)C(=O)N[C@@H](CCCNC(=N)N)C(=O)N[C@@H](Cc1c[nH]c2ccccc12)C(N)=O | –
104 | 60 | 99.1 | CC(C)C/C(=C\[C@@H](O)CNC(=O)[C@H](Cc1ccccc1)NC(=O)c1ccc(F)cc1)C(=O)N[C@@H](CCCNC(=N)N)C(=O)N[C@@H](Cc1c[nH]c2ccccc12)C(N)=O | –
98.9 | 52 | 94.5 | CC(C)C/C(=C\CCNC(=O)[C@H](Cc1ccccc1)NC(=O)c1ccc(F)cc1)C(=O)N[C@@H](CCCNC(=N)N)C(=O)N[C@@H](Cc1c[nH]c2ccccc12)C(N)=O | –
103 | – | 98.7 | CC(C)C[C@H](C[C@H](O)CNC(=O)[C@H](Cc1ccccc1)NC(=O)c1ccc(F)cc1)C(=O)N[C@@H](CCCNC(=N)N)C(=O)N[C@@H](Cc1c[nH]c2ccccc12)C(N)=O | –
103 | – | 96.9 | CC(C)C/C(=C\[C@H](O)CNC(=O)[C@H](Cc1ccccc1)NC(=O)c1ccc(F)cc1)C(=O)N[C@@H](CCCNC(=N)N)C(=O)N[C@@H](Cc1c[nH]c2ccccc12)C(N)=O | –

From ChEMBL document CHEMBL1140226, “Development of novel G-protein-coupled receptor 54 agonists with resistance to degradation by matrix metalloproteinase” (J Med Chem, 2008)
